Test results taken from ChEMBL document CHEMBL3621182, “Adenosine analogs as inhibitors of tyrosyl-tRNA synthetase: Design, synthesis and antibacterial evaluation” (Bioorg Med Chem, 2015).
≈ marks a conversion by molar mass, not a printed value.

Tests used:
[1] = Inhibition of Staphylococcus aureus tyrosyl-tRNA synthetase expressed in Escherichia coli assessed as reduction in tRNA aminoacylation pre-incubated for 10 mins before addition of Escherichia coli MRE600 tRNA and L-tyrosine
Method in brief: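 Tritiated tyrosine aminoacylation at 37°C. Mix (final): 100 mM Tris/Cl pH 7.9, 50 mM KCl, 16 mM MgCl2, 5 mM ATP, 3 mM DTT, 4 mg/ml E. coli MRE600 tRNA, 10 µM L-tyrosine including 0.3 µM L-[ring-3,5-3H]tyrosine. TyrRS (0.2 nM) preincubated 10 min at room temperature with a range of inhibitor concentrations. TCA precipitation onto filters, scintillation counting. Linear rates, under 50% tRNA acylation; IC50 at half activity.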

[2] = test system: Escherichia coli; test: Antimicrobial activity against Escherichia coli ATCC 8739 by MTT assay; type: functional
Method in brief: (§1)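 Broth microdilution in LB medium with MTT read-out. Compound stock 1000 µg/ml in DMSO, diluted serially with sterile medium (50% v/v DMSO in PBS). Inoculum about 10^5 cfu/mL, incubated at 37°C. Then 3 mg/mL MTT in PBS added, 4-5 h at room temperature. Dye extracted with 10% SDS containing 5% isopropanol and HCl for 8-10 h. Absorbance at 570 nm gives MIC50.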

[3] = test system: Staphylococcus aureus; test: Antimicrobial activity against Staphylococcus aureus ATCC 6538 by MTT assay; type: functional; method in brief: as §1
[4] = test system: Pseudomonas aeruginosa; test: Antimicrobial activity against Pseudomonas aeruginosa ATCC 9027 by MTT assay; type: functional; method in brief: as §1

SMILES | IC50 [1] | MIC50 [2] | MIC50 [3] | MIC50 [4]
Nc1ncnc2c1ncn2[C@@H]1O[C@H](COC(=O)Cc2ccccc2O)[C@@H](O)[C@H]1O | 44 µM | 15.9 µg/mL (≈ 39.6 µM) | 37.8 µg/mL (≈ 94.2 µM) | 26 µg/mL (≈ 64.8 µM)
CC1(C)S[C@@H]2[C@H](NC(=O)Cc3ccccc3)C(=O)N2[C@H]1C(=O)O [PENICILLIN G SODIUM] |  |  | 0.54 µg/mL | 
O=C(O)c1cn(C2CC2)c2cc(N3CCNCC3)c(F)cc2c1=O [CIPROFLOXACIN] |  | 0.67 µg/mL (≈ 2.02 µM) |  | 0.1 µg/mL (≈ 0.302 µM)
CC1(C)O[C@@H]2[C@H](O1)[C@@H](COC(=O)Cc1ccc(Br)cc1)O[C@H]2n1cnc2c(N)ncnc21 | 5.6 µM | > 100 µg/mL | > 100 µg/mL | 21.2 µg/mL (≈ 42 µM)
Nc1ncnc2c1ncn2[C@@H]1O[C@H](COC(=O)Cc2ccccc2Cl)[C@@H](O)[C@H]1O | 47 µM | 7.4 µg/mL (≈ 17.6 µM) | > 100 µg/mL | 26.7 µg/mL (≈ 63.6 µM)
CCCCCCCC(=O)OC[C@H]1O[C@@H](n2cnc3c(N)ncnc32)[C@H](O)[C@@H]1O | 93 µM | > 100 µg/mL | > 100 µg/mL | > 100 µg/mL
Nc1ncnc2c1ncn2[C@@H]1O[C@H](COC(=O)Cc2cccc(O)c2)[C@@H](O)[C@H]1O | 9.3 µM | 37 µg/mL (≈ 92.2 µM) | > 100 µg/mL | 27.3 µg/mL (≈ 68 µM)
Nc1ncnc2c1ncn2[C@@H]1O[C@H](COC(=O)c2cccc(F)c2)[C@@H](O)[C@H]1O | 11 µM | 5.3 µg/mL (≈ 13.6 µM) | 20.4 µg/mL (≈ 52.4 µM) | 3.5 µg/mL (≈ 8.99 µM)
COc1ccc(CC(=O)OC[C@H]2O[C@@H](n3cnc4c(N)ncnc43)[C@@H]3OC(C)(C)O[C@@H]32)cc1OC | > 100 µM | 47.3 µg/mL (≈ 97.4 µM) | > 100 µg/mL | 30.1 µg/mL (≈ 62 µM)
Nc1ncnc2c1ncn2[C@@H]1O[C@H](COC(=O)Cc2ccc(F)cc2)[C@@H](O)[C@H]1O | 7.7 µM | > 100 µg/mL | > 100 µg/mL | 26.1 µg/mL (≈ 64.7 µM)
Nc1ncnc2c1ncn2[C@@H]1O[C@H](COC(=O)c2ccccc2)[C@@H](O)[C@H]1O | 39 µM | 33.7 µg/mL (≈ 90.7 µM) | 67.4 µg/mL (≈ 181 µM) | 21.9 µg/mL (≈ 59 µM)
COc1ccc(CC(=O)OC[C@H]2O[C@@H](n3cnc4c(N)ncnc43)[C@H](O)[C@@H]2O)cc1OC | > 100 µM | 16.5 µg/mL (≈ 37 µM) | > 100 µg/mL | 10.2 µg/mL (≈ 22.9 µM)
Nc1ncnc2c1ncn2[C@@H]1O[C@H](COC(=O)c2ccc(Cl)cc2)[C@@H](O)[C@H]1O | 43 µM | 28.1 µg/mL (≈ 69.2 µM) | > 100 µg/mL | 19.3 µg/mL (≈ 47.6 µM)
Nc1ncnc2c1ncn2[C@@H]1O[C@H](COC(=O)Cc2ccc(Br)cc2)[C@@H](O)[C@H]1O | 5.2 µM | 88.9 µg/mL (≈ 191 µM) | 42.2 µg/mL (≈ 90.9 µM) | 19.3 µg/mL (≈ 41.6 µM)
CCCCCCCCCC(=O)OC[C@H]1O[C@@H](n2cnc3c(N)ncnc32)[C@H](O)[C@@H]1O | > 100 µM | > 100 µg/mL | > 100 µg/mL | > 100 µg/mL
CC1(C)O[C@@H]2[C@H](O1)[C@@H](COC(=O)Cc1ccc(O)cc1)O[C@H]2n1cnc2c(N)ncnc21 | 19 µM | 44.6 µg/mL (≈ 101 µM) | > 100 µg/mL | 17.4 µg/mL (≈ 39.4 µM)
Cc1ccc(CC(=O)OC[C@H]2O[C@@H](n3cnc4c(N)ncnc43)[C@H](O)[C@@H]2O)cc1 | 15 µM | 16.4 µg/mL (≈ 41.1 µM) | 47.4 µg/mL (≈ 119 µM) | 11.8 µg/mL (≈ 29.5 µM)
Nc1ncnc2c1ncn2[C@@H]1O[C@H](COC(=O)Cc2cccc(Cl)c2)[C@@H](O)[C@H]1O | 6 µM | 20.2 µg/mL (≈ 48.1 µM) | 49.2 µg/mL (≈ 117 µM) | 35.1 µg/mL (≈ 83.6 µM)
CC(=O)OC[C@H]1O[C@@H](n2cnc3c(N)ncnc32)[C@H](O)[C@@H]1O |  | 77.6 µg/mL (≈ 251 µM) | > 100 µg/mL | 58.2 µg/mL (≈ 188 µM)

SMILES | IC50 [1] | MIC50 [2] | MIC50 [3] | MIC50 [4]
CC1(C)O[C@@H]2[C@H](O1)[C@@H](COC(=O)Cc1ccc(Cl)c(Cl)c1)O[C@H]2n1cnc2c(N)ncnc21 | > 100 µM | 34 µg/mL (≈ 68.8 µM) | 40.2 µg/mL (≈ 81.3 µM) | 19.3 µg/mL (≈ 39 µM)
Nc1ncnc2c1ncn2[C@@H]1O[C@H](COC(=O)Cc2ccc(O)cc2)[C@@H](O)[C@H]1O | 23 µM | 9.8 µg/mL (≈ 24.4 µM) | 44.3 µg/mL (≈ 110 µM) | 25.9 µg/mL (≈ 64.5 µM)
CC1(C)O[C@@H]2[C@H](O1)[C@@H](COC(=O)Cc1cccc(Cl)c1)O[C@H]2n1cnc2c(N)ncnc21 | 6.3 µM | 27.8 µg/mL (≈ 60.4 µM) | 44.9 µg/mL (≈ 97.6 µM) | 22 µg/mL (≈ 47.8 µM)
CC1(C)O[C@@H]2[C@H](O1)[C@@H](COC(=O)Cc1ccc(F)cc1)O[C@H]2n1cnc2c(N)ncnc21 | 7.1 µM | 76.2 µg/mL (≈ 172 µM) | > 100 µg/mL | 24.8 µg/mL (≈ 55.9 µM)
CC1(C)O[C@@H]2[C@H](O1)[C@@H](COC(=O)Cc1cccc(O)c1)O[C@H]2n1cnc2c(N)ncnc21 | 9.6 µM | 18.9 µg/mL (≈ 42.8 µM) | > 100 µg/mL | 25.9 µg/mL (≈ 58.7 µM)
CC1(C)O[C@@H]2[C@H](O1)[C@@H](COC(=O)Cc1ccccc1Cl)O[C@H]2n1cnc2c(N)ncnc21 | 47 µM | 29 µg/mL (≈ 63.1 µM) | > 100 µg/mL | 28 µg/mL (≈ 60.9 µM)
Nc1ncnc2c1ncn2[C@@H]1O[C@H](COC(=O)Cc2ccc(Cl)cc2)[C@@H](O)[C@H]1O | 8.1 µM | 7.7 µg/mL (≈ 18.3 µM) | 13.8 µg/mL (≈ 32.9 µM) | 19.9 µg/mL (≈ 47.4 µM)
Nc1ncnc2c1ncn2[C@@H]1O[C@H](COC(=O)Cc2ccc(Cl)c(Cl)c2)[C@@H](O)[C@H]1O | 97 µM | 19.4 µg/mL (≈ 42.7 µM) | 48.5 µg/mL (≈ 107 µM) | 21.4 µg/mL (≈ 47.1 µM)
CCCCCC(=O)OC[C@H]1O[C@@H](n2cnc3c(N)ncnc32)[C@H](O)[C@@H]1O | 77 µM | > 100 µg/mL | > 100 µg/mL | > 100 µg/mL
Nc1ncnc2c1ncn2[C@@H]1O[C@H](COC(=O)c2ccc(F)cc2)[C@@H](O)[C@H]1O | 51 µM | 24.8 µg/mL (≈ 63.7 µM) | > 100 µg/mL | 11.2 µg/mL (≈ 28.8 µM)
Nc1ncnc2c1ncn2[C@@H]1O[C@H](COC(=O)c2ccc(Br)cc2)[C@@H](O)[C@H]1O | 62 µM | 10.1 µg/mL (≈ 22.4 µM) | > 100 µg/mL | 22.7 µg/mL (≈ 50.4 µM)
CCCC(=O)OC[C@H]1O[C@@H](n2cnc3c(N)ncnc32)[C@H](O)[C@@H]1O | 65 µM | > 100 µg/mL | > 100 µg/mL | 87.3 µg/mL (≈ 259 µM)
Nc1ncnc2c1ncn2[C@@H]1O[C@H](COC(=O)c2cccc(Cl)c2)[C@@H](O)[C@H]1O | 28 µM | 11.3 µg/mL (≈ 27.8 µM) | 9.4 µg/mL (≈ 23.2 µM) | 8.7 µg/mL (≈ 21.4 µM)
Nc1ncnc2c1ncn2[C@@H]1O[C@H](COC(=O)Cc2ccccc2F)[C@@H](O)[C@H]1O | 40 µM | 23.6 µg/mL (≈ 58.5 µM) | 51.4 µg/mL (≈ 127 µM) | 35.8 µg/mL (≈ 88.8 µM)
Nc1ncnc2c1ncn2[C@@H]1O[C@H](COC(=O)Cc2cccc(F)c2)[C@@H](O)[C@H]1O | 0.8 µM | 1.3 µg/mL (≈ 3.22 µM) | 9.2 µg/mL (≈ 22.8 µM) | 0.08 µg/mL (≈ 0.198 µM)
Cc1ccc(CC(=O)OC[C@H]2O[C@@H](n3cnc4c(N)ncnc43)[C@@H]3OC(C)(C)O[C@@H]32)cc1 | 17 µM | 27 µg/mL (≈ 61.4 µM) | > 100 µg/mL | 14.1 µg/mL (≈ 32.1 µM)
CC1(C)O[C@@H]2[C@H](O1)[C@@H](COC(=O)Cc1cccc(F)c1)O[C@H]2n1cnc2c(N)ncnc21 | 1.1 µM | 60.3 µg/mL (≈ 136 µM) | > 100 µg/mL | 12.9 µg/mL (≈ 29.1 µM)
CC1(C)O[C@@H]2[C@H](O1)[C@@H](COC(=O)Cc1cccc(Br)c1)O[C@H]2n1cnc2c(N)ncnc21 | 3.7 µM | 40.6 µg/mL (≈ 80.5 µM) | 38.3 µg/mL (≈ 75.9 µM) | 18.8 µg/mL (≈ 37.3 µM)
